The test system of test [1] is Bacteria. Description: Inhibition of bacterial AmpC beta-lactamase at 5 uM preincubated for 1 min followed by CENTA chromogenic substrate addition by spectrophotometric method relative to control. Put shortly:
(§1)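 AmpC β-lactamase mixed with colloidal aggregator in 50 mM KPi pH 7 at room temperature, mixed by pipetting, incubated 30 s–15 min. Then 70 μM CENTA added and absorbance followed at 405 nm for 150 s. % activity is the initial rate relative to an aggregator-free control. T90 is the incubation time to reach 10% activity.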

Test [2] has as its target T1, Malate dehydrogenase, mitochondrial (Homo sapiens) (UniProt P40926).
T1 sequence (whole entry): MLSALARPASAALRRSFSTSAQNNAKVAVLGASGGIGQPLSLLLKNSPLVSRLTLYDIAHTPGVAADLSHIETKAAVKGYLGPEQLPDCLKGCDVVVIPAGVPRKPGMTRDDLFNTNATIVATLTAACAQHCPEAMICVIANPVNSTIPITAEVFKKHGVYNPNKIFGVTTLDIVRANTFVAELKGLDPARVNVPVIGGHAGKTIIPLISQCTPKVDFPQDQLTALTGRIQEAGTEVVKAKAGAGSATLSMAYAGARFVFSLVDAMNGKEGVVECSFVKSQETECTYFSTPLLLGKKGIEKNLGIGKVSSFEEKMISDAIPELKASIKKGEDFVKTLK
Description: Inhibition of preloaded MDH (unknown origin) preincubated for 30 sec in presence of preloaded AmpC. Put shortly:
(§2)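 Porcine heart MDH assay: 200 μM nicotinamide adenine dinucleotide plus 200 μM oxaloacetate, read at 340 nm for 150 s, in 50 mM KPi pH 7 at room temperature. For preloading, the aggregator was first incubated 5 min with AmpC, then MDH was added and incubated for varying times. % activity is relative to an aggregator-free control.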

Test [3] deals with Bacteria. The test can be described thus: Inhibition of bacterial AmpC beta-lactamase at 10 uM using 2 nM of enzyme preincubated for 5 mins followed by CENTA chromogenic substrate addition by spectrophotometric assay relative to control. The gist of the method: as §1
Test [4] concerns the target T1, Malate dehydrogenase, mitochondrial (Homo sapiens). Description: Inhibition of malate dehydrogenase (unknown origin) assessed as time to reach 90% inhibition pretreated with 50 mM KPi for 15 mins followed by nicotinamide adenine dinucleotide addition measured every 150 sec by spectrophotometric method. Particulars: dose 5.0 mM, in the assay text read “5 mM KPi” for “50 mM KPi”. Put shortly:
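Porcine heart MDH mixed with colloidal aggregator in 50 mM KPi pH 7 at room temperature, incubated 30 s–15 min. Reaction started with 200 μM NADH and 200 μM oxaloacetic acid, followed at 340 nm for 150 s. Initial rate relative to an aggregator-free control gives % activity. T90 is the incubation time to 10% activity.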

The subject of test [5] is Bacteria. The test can be described thus: Inhibition of bacterial AmpC beta-lactamase assessed as time reach to 90% inhibition in absence of preloaded MDH. Put shortly:
(§3)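 AmpC activity with 70 μM CENTA, read at 405 nm for 150 s, in 50 mM KPi pH 7 at room temperature. For preloading, the aggregator was incubated 5 min with MDH before AmpC was added and incubated for varying times. % activity is relative to an aggregator-free rate control. T90 is the time to 10% activity.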

The subject of test [6] is Bacteria. The test can be described thus: Inhibition of bacterial AmpC beta-lactamase assessed as time reach to 90% inhibition in presence of preloaded MDH. The gist of the method: as §3
The next test deals with Escherichia coli. The test can be described thus: Inhibition of Escherichia coli beta galactosidase using ortho-nitrophenyl-beta-galactoside as substrate. Put shortly:
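E. coli β-galactosidase (overproducer) mixed with colloidal aggregator in 50 mM KPi pH 7, incubated 30 s–15 min at room temperature; reaction started with 300 μM ortho-nitrophenyl-β-galactoside and followed at 320 nm for 150 s. Initial rate divided by that of an aggregator-free control gives % activity.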

Test [7] concerns Bacteria. The test can be described thus: Inhibition of bacterial AmpC beta-lactamase at 10 uM using 10 nM of enzyme preincubated for 30 sec followed by CENTA chromogenic substrate addition by spectrophotometric assay relative to control. The gist of the method: as §1
Test [8] deals with Bacteria. The test can be described thus: Inhibition of bacterial AmpC beta-lactamase at 10 uM using 2 nM of enzyme preincubated for 30 sec followed by CENTA chromogenic substrate addition by spectrophotometric assay relative to control. Put shortly: as §1
Test [9] deals with Bacteria. Description: Inhibition of bacterial AmpC beta-lactamase at 10 uM of 10 nM of enzyme preincubated for 5 min followed by CENTA chromogenic substrate addition by spectrophotometric assay relative to control. Set-up: scale not given: the % may be the effect or the level left. Put shortly: as §1
The test system of test [10] is Bacteria. Description: Inhibition of bacterial AmpC beta-lactamase at 5 uM preincubated for 5 min followed by CENTA chromogenic substrate addition by spectrophotometric method relative to control. The gist of the method:
as §1

In test [11] the test system is Bacteria. Description: Inhibition of bacterial AmpC beta-lactamase preincubated for 30 sec in absence of preloaded MDH relative to control. The note with it: concentration not given here. The gist of the method: as §3
The target of test [12] is T1, Malate dehydrogenase, mitochondrial (Homo sapiens). Description: Inhibition of preloaded MDH (unknown origin) preincubated for 30 sec in absence of preloaded AmpC. Put shortly: as §2
Test [13] relates to Bacteria. The test can be described thus: Inhibition of bacterial AmpC beta-lactamase preincubated for 30 sec in presence of preloaded MDH relative to control. The note with it: concentration not given here. Put shortly:
as §3

Test [14] has as its system Bacteria. Description: Inhibition of bacterial AmpC beta-lactamase at 5 uM preincubated for 2 mins followed by CENTA chromogenic substrate addition by spectrophotometric method relative to control. Put shortly:
as §1

Active and inactive are the calls of the source. No cut-off for these calls is given here.

Consider `CNC(=O)c1cc(Oc2ccc(NC(=O)Nc3ccc(Cl)c(C(F)(F)F)c3)cc2)ccn1`, for which the inhibition – broadly, how much of the control response was suppressed – was 40% in the test on Bacteria [1]; 100% with Bacteria [3]; 40% with Bacteria [7]; 67% with Bacteria [8]; 100% in the test on Bacteria [10]; 80% in the test on Bacteria [11]. Besides, the values for the inhibition in the test on Bacteria [13] and with Bacteria [14] were 45% and 80%, respectively. Also, the inhibition entry (in test [2]; in the test on Escherichia coli; in test [12]) was “Active” in each case. The TIME in test [4] was above 0.25 h; in the test with Bacteria [5], 0.0167 h; with Bacteria [6] it was 0.0833 h. The compound also yielded an Activity with Bacteria [9] of 20%.

Source of the values: ChEMBL document CHEMBL5030509, “A Crowding Barrier to Protein Inhibition in Colloidal Aggregates” (J Med Chem, 2021).
